Values joined by “and” are separate entries in the source; they are usually repeats but may differ in a detail not shown here. Equal entries are not always repeated.
Legend:
DU-145 = experiment: In vitro Cytotoxic activity of compound in comparison with reference compounds in human cell line DU145; format: functional, cell-based
How it was run: (§1)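 Monolayer lines were used: A2780, A2780/Dx, DU145 and PC3 in RPMI 1640, LoVo and LoVo/Dx in Ham's F-12, and HT29 and HT29/Mx in McCoy's 5A, each with 10% FBS. Drug exposure was 72 h. […] Resistance index = IC50 in resistant / IC50 in sensitive line.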

HT-29 [1] = experiment: Percent inhibition at G1 phase of cell cycle at a dose of 100n g/mL after 72 hours of induction in HT-29/Mx cell line; format: functional, Homo sapiens
How it was run: (§2)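 HT29 or HT29/Mx cells were treated for 72 h, then fixed in 70% ice-cold ethanol. Cells were stained with PBS containing 30 μg/mL propidium iodide and 66 units/mL RNase A, and DNA content was measured by flow cytometry on at least 10^4 cells to give G1, S and G2/M fractions.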

HT-29 [2] = experiment: Percent inhibition at G1 phase of cell cycle at a dose of 10 ng/mL after 72 hours of induction in HT-29/Mx cell line; format: functional; conditions: Homo sapiens, HT-29, 72 h; how it was run: as §2
HT-29 [3] = experiment: Percent inhibition at G1 phase of cell cycle at a dose of 20 ng/mL after 72 hours of induction in HT-29/Mx cell line; format: functional; conditions: Homo sapiens, HT-29, 72 h; how it was run: as §2
HT-29 [4] = experiment: Percent inhibition at G2/M phase of cell cycle at a dose of 10 ng/mL after 72 hours of induction in HT-29/Mx cell line; format: functional; conditions: Homo sapiens, HT-29, 72 h; how it was run: as §2
HT-29 [5] = experiment: Percent inhibition at S phase of cell cycle at a dose of 100n g/mL after 72 hours of induction in HT-29/Mx cell line; format: functional, Homo sapiens
How it was run: (§3)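 HT29 and mitoxantrone-resistant HT29/Mx colon adenocarcinoma monolayers in McCoy's 5A with 10% FBS and 1% 1 M Hepes, 37 °C, 5% CO2. Drug exposure 72 h. Cells then fixed in 70% ice-cold ethanol, washed twice and resuspended in PBS with 30 μg/mL propidium iodide and 66 units/mL RNase A. At least 10^4 cells per sample read for DNA content by flow cytometry. G1/S/G2M fractions reported as percentages.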

HT-29 [6] = experiment: Percent inhibition at S phase of cell cycle at a dose of 10 ng/mL after 72 hours of induction in HT-29/Mx cell line; format: functional; conditions: Homo sapiens, HT-29, 72 h; how it was run: as §3
HT-29 [7] = experiment: Effect of compound as percent survival at dose of 20 ng/mL on HT-29/Mx cell line after 72 hours; format: functional; conditions: Homo sapiens, HT-29, 72 h; read-out: Survival
How it was run: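 HT29 or mitoxantrone-resistant HT29/Mx monolayers grown in McCoy's 5A with 10% FBS and 1% 1 M Hepes at 37 °C, 5% CO2. Cells exposed to drug for 72 h. Survival measured by cell counting and given as percent of untreated control.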

HT-29 [8] = experiment: In vitro Cytotoxic activity of compound in comparison with reference compounds in human cell line HT-29/Mx(RI); format: functional, cell-based; how it was run: as §1
HT-29 [9] = experiment: Percent inhibition at G2/M phase of cell cycle at a dose of 100n g/mL after 72 hours of induction in HT-29 cell line; format: functional, Homo sapiens; how it was run: as §2
HT-29 [10] = experiment: Percent inhibition at S phase of cell cycle at a dose of 100n g/mL after 72 hours of induction in HT-29 cell line; format: functional, Homo sapiens; how it was run: as §3
HT-29 [11] = experiment: Percent inhibition at S phase of cell cycle at a dose of 25 ng/mL after 72 hours of induction in HT-29 cell line; format: functional; conditions: Homo sapiens, HT-29, 72 h; how it was run: as §3
L1210 = experiment: Compound was tested in vitro for cytotoxicity against L1210 murine cell line (48 hr exposure to compound); format: functional, cell-based; conditions: Mus musculus, L1210, 48 h
How it was run: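 L1210 cells were grown in RPMI 1640 with 5% FBS, 37 °C, 5% CO2, and exposed to drug for 48 h. Growth was read by Lowry cellular protein. IC50 is the concentration giving 50% growth inhibition, reported as the mean of at least three independent experiments ± SEM.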

LoVo = experiment: In vitro Cytotoxic activity of compound in comparison with reference compounds in human cell line LoVo; format: functional, cell-based; how it was run: as §1
Mus musculus [12] = experiment: In vivo antileukemic activity towards P388 Murine Leukemia at a dose of 22.5 mg/kg, expressed as body weight change; format: functional
Mus musculus [13] = experiment: In vivo antileukemic activity towards P388 Murine Leukemia at a dose of 30.0 mg/kg, expressed as body weight change; format: functional
Mus musculus [14] = experiment: In vivo antileukemic activity towards P388 Murine Leukemia at a dose of 35.0 mg/kg, expressed as body weight change; format: functional
Mus musculus [15] = experiment: Long-term survivors when compound was tested for in vivo antileukemic activity towards P388 Murine Leukemia at dose of 10.0 mg/kg tested in 18 animals; format: functional
Mus musculus [16] = experiment: In vivo antileukemic activity towards P388 Murine Leukemia at a dose of 1.0 mg/kg; format: functional
Mus musculus [17] = experiment: In vivo antileukemic activity towards P388 Murine Leukemia at a dose of 10.0 mg/kg; format: functional
Mus musculus [18] = experiment: In vivo antileukemic activity towards P388 Murine Leukemia at a dose of 5.0 mg/kg; format: functional
Mus musculus [19] = experiment: Toxic deaths at dose of 10 mg/kg (i.v.) to nude mice bearing sc Human ovarian carcinoma Xenografts tested in 4 animals; format: functional; conditions: route intravenous
How it was run: (§4)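 Tumor fragments of A2780, A2780/Dx or HT29/Mx grafted sc in both flanks of Swiss athymic nude mice, 4–5 mice per group. Drug given iv once weekly on 3 days: days 4, 11, 18 (A2780, HT29/Mx) or days 7, 14, 21 (A2780/Dx). Dosing started at mean tumor volume 80–100 mm3. Toxic deaths recorded as deaths/total mice.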

Mus musculus [20] = experiment: Toxic deaths at dose of 20 mg/kg (i.v.) to nude mice bearing sc Human colon carcinoma Xenografts tested in 4 animals; format: functional; conditions: route intravenous; how it was run: as §4
Mus musculus [21] = experiment: Tumor volume inhibition administered iv at a dose of 10 mg/kg to nude mice bearing sc Human ovarian carcinoma Xenografts; format: functional
How it was run: (§5)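 Swiss nude athymic mice carrying tumor fragments grafted sc in both flanks, 4–5 mice (8–10 tumors) per group. Tumor lines kept by sc passage. Dosing iv once weekly for 3 doses, starting at mean tumor volume ca. 80–100 mm3 (A2780, HT29/Mx: days 4, 11, 18; A2780/Dx: days 7, 14, 21). Diameters measured twice weekly; TV = d²×D/2. %TVI treated vs control assessed 3–10 days after last dose.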

Mus musculus [22] = experiment: Tumor volume inhibition administered iv at a dose of 6.7 mg/kg to nude mice bearing sc Human A2780/Dx Xenografts; format: functional, A2780 ADR; how it was run: as §5
Mus musculus [23] = experiment: Long-term survivors when compound was tested for in vivo antileukemic activity towards P388 Murine Leukemia at dose of 35.0 mg/kg tested in 6 animals; format: functional
Mus musculus [24] = experiment: Long-term survivors when compound was tested for in vivo antileukemic activity towards P388 Murine Leukemia at dose of 5.0 mg/kg tested in 18 animals; format: functional
Mus musculus [25] = experiment: Antileukemic activity expressed as number of toxic deaths/total number of mice at dose 22.5 mg/kg tested in 6 animals; format: functional
Mus musculus [26] = experiment: In vivo antileukemic activity towards P388 Murine Leukemia at a dose of 20.0 mg/kg; format: functional
HT-29 [27] = experiment: Percent inhibition at G2/M phase of cell cycle at a dose of 100n g/mL after 72 hours of induction in HT-29/Mx cell line; format: functional, Homo sapiens; how it was run: as §2

`CN(C)CCNc1ccc2ncnc3c2c1C(=O)c1c(O)ccc(O)c1-3` was tested, and the IC50 (DU-145) was 5.7 nM, the Inhibition (HT-29 [1]) was 25% and the inhibition at 0.01 µg/mL (HT-29 [2]) was 63%. It also gave an inhibition at 0.02 µg/mL (HT-29 [3]) of 58%, an inhibition at 0.01 µg/mL (HT-29 [4]) of 30% and an Inhibition (HT-29 [5]) of 17%. For the same compound, the inhibition at 0.01 µg/mL (HT-29 [6]) was 7%, the viability at 0.02 µg/mL (HT-29 [7]) was 61% and the IC50 (HT-29 [8]) was 56.9 nM. It also gave an Inhibition (HT-29 [9]) of 57%, an Inhibition (HT-29 [10]) of 21% and an inhibition at 0.025 µg/mL (HT-29 [11]) of 19%. For the same compound, the IC50 (L1210) was 1.29 nM, the IC50 (LoVo) was 11.1 nM and the Body weight change (Mus musculus [12]) was 0.88 BWC. It also gave a Body weight change (Mus musculus [13]) of 0.88 BWC, a Body weight change (Mus musculus [14]) of 0.73 BWC and an LTS (Mus musculus [15]) of 0. The “T/C (ratio of treated to control)” value (Mus musculus [16]) was 118%, the “T/C (ratio of treated to control)” value (Mus musculus [17]) was 172% and 196% and the “T/C (ratio of treated to control)” value (Mus musculus [18]) was 147% and 167%. The Toxic deaths (Mus musculus [19]) was 0, the Toxic deaths (Mus musculus [20]) was 0 and the TVI (Mus musculus [21]) was 62% and 80%. For the same compound, the TVI (Mus musculus [22]) was 46%, the LTS (Mus musculus [23]) was 0 and the LTS (Mus musculus [24]) was 1. The Toxic deaths (Mus musculus [25]) was 1, the “T/C (ratio of treated to control)” value (Mus musculus [26]) was 205% and 207% and the Inhibition (HT-29 [27]) was 58%.
